# Calls of active or inactive are those of the source. The calls are words filed in the database; no cut-off is given here.
# Columns and labels:
# [1] = tested on: Avena sativa; test: Herbicidal activity against Avena sativa under paddy conditions; format: functional, organism-based
# [2] = tested on: Abutilon theophrasti; test: Post-emergence herbicidal activity against Abutilon theophrasti (velvetleaf); format: functional, organism-based
# [3] = tested on: Oryza sativa; test: Pre-emergence herbicidal activity against Oryza sativa (rice); format: functional, organism-based
# [4] = tested on: Rhizoctonia solani; test: Fungicidal activity against Rhizoctonia solani at 500 ppm after 7 days by poisoned food technique; format: functional; conditions: 168 h, read-out: GI
# Method in brief: (§1)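 Cultures kept on potato dextrose agar. Each compound, dissolved in acetone, was added to potato dextrose agar at a final 500 ppm (w/v) (poisoned food technique). A disc cut from the periphery of a seven-day-old culture was inoculated onto each set. Control sets held potato dextrose agar only. The read-out is percentage inhibition of fungal growth relative to control.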
# [5] = tested on: Sagittaria latifolia; test: Post-emergence herbicidal activity against Sagittaria latifolia (broadleaf arrowhead); format: functional, organism-based
# [6] = tested on: Oryza sativa; test: Herbicidal activity against Oryza sativa (rice) under paddy conditions; format: functional, organism-based
# [7] = tested on: Convolvulaceae; test: Pre-emergence herbicidal activity against Convolvulaceae (morning glory family); format: functional, organism-based
# [8] = tested on: Echinochloa crus-galli; test: Herbicidal activity against Echinochloa crus-galli (barnyard grass) under paddy conditions; format: functional, organism-based
# [9] = tested on: Echinochloa crus-galli; test: Post-emergence herbicidal activity against Echinochloa crus-galli (barnyard grass); format: functional, organism-based
# [10] = tested on: Convolvulaceae; test: Herbicidal activity against Convolvulaceae (morning glory family) under paddy conditions; format: functional, organism-based
# [11] = tested on: Abutilon theophrasti; test: Pre-emergence herbicidal activity against Abutilon theophrasti (velvetleaf); format: functional, organism-based
# [12] = tested on: Culex pipiens pallens; test: Insecticidal activity against Culex pipiens pallens (mosquito) at 3 to 5 ppm; format: functional, organism-based
# [13] = tested on: Schoenoplectus acutus; test: Herbicidal activity against Schoenoplectus acutus (hardstem bulrush) under paddy conditions; format: functional, organism-based
# [14] = tested on: Echinochloa crus-galli; test: Pre-emergence herbicidal activity against Echinochloa crus-galli (barnyard grass); format: functional, organism-based
# [15] = tested on: Avena sativa; test: Post-emergence herbicidal activity against Avena sativa; format: functional, organism-based
# [16] = tested on: Musca domestica; test: Insecticidal activity against Musca domestica (house fly); format: functional, organism-based
# [17] = tested on: Spodoptera litura; test: Insecticidal activity against Spodoptera litura; format: functional, organism-based
# [18] = tested on: Sagittaria latifolia; test: Pre-emergence herbicidal activity against Sagittaria latifolia (broadleaf arrowhead); format: functional, organism-based
# [19] = tested on: Avena sativa; test: Pre-emergence herbicidal activity against Avena sativa; format: functional, organism-based
# [20] = tested on: Schoenoplectus acutus; test: Post-emergence herbicidal activity against Schoenoplectus acutus (hardstem bulrush); format: functional, organism-based
# [21] = tested on: Helminthosporium; test: Fungicidal activity against Helminthosporium oryzae at 500 ppm after 7 days by poisoned food technique; format: functional; conditions: 168 h, read-out: GI; method in brief: as §1
# [22] = tested on: Convolvulaceae; test: Post-emergence herbicidal activity against Convolvulaceae (morning glory family); format: functional, organism-based
# [23] = tested on: Schoenoplectus acutus; test: Pre-emergence herbicidal activity against Schoenoplectus acutus (hardstem bulrush); format: functional, organism-based
# [24] = tested on: Oryza sativa; test: Post-emergence herbicidal activity against Oryza sativa (rice); format: functional, organism-based
# [25] = tested on: Tetranychus cinnabarinus; test: Insecticidal activity against Tetranychus cinnabarinus (carmine spider mite); format: functional, organism-based
# [26] = tested on: Sagittaria latifolia; test: Herbicidal activity against Sagittaria latifolia (broadleaf arrowhead) under paddy conditions; format: functional, organism-based
Structure (SMILES),Activity [1],Activity [2],Activity [3],inhibition of growth at 500 ppm [4] [%],Activity [5],Activity [6],Activity [7],Activity [8],Activity [9],Activity [10],Activity [11],Activity [12],Activity [13],Activity [14],Activity [15],Activity [16],Activity [17],Activity [18],Activity [19],Activity [20],other results
c1ccc2[nH]c(CSc3nnc(-c4ccncc4)o3)nc2c1,inactive,inactive,inactive,32,inactive,inactive,inactive,inactive,inactive,inactive,inactive,Active,inactive,inactive,inactive,inactive,inactive,inactive,inactive,inactive,inhibition of growth at 500 ppm [21]: 49.8%; Activity [22]: inactive; Activity [23]: inactive; Activity [24]: inactive; Activity [25]: inactive; Activity [26]: inactive
Cc1ccc2[nH]c(CSc3nc4ccccc4[nH]3)nc2c1,inactive,inactive,inactive,61.3,inactive,inactive,inactive,inactive,inactive,inactive,inactive,Active,inactive,inactive,inactive,inactive,inactive,inactive,inactive,inactive,inhibition of growth at 500 ppm [21]: 81.3%; Activity [22]: inactive; Activity [23]: inactive; Activity [24]: inactive; Activity [25]: inactive; Activity [26]: inactive

# Reference: ChEMBL document CHEMBL3046353, “Synthesis and fungicidal activity of some 5-membered heterocyclic derivatives containing benzimidazoles” (1993)
